Measurements reported in ChEMBL document CHEMBL4118021, “Studies of TAK1-centered polypharmacology with novel covalent TAK1 inhibitors” (Bioorg Med Chem, 2017).
Calls of active or inactive are those of the source. No cut-off for these calls is given here.

Assays:
Type in all cases: cell-based
[1] = target: Mitogen-activated protein kinase kinase kinase 21 (Homo sapiens) (UniProt Q5TCX8); experiment: Inhibition of MLK4 in human SKCO1 cells at 1 uM after 4 hrs using biotin labeled DLKSSNILLLEK probe by mass-spectrometric analysis relative to control
Chain of Mitogen-activated protein kinase kinase kinase 21 (Homo sapiens) (Q5TCX8 whole entry): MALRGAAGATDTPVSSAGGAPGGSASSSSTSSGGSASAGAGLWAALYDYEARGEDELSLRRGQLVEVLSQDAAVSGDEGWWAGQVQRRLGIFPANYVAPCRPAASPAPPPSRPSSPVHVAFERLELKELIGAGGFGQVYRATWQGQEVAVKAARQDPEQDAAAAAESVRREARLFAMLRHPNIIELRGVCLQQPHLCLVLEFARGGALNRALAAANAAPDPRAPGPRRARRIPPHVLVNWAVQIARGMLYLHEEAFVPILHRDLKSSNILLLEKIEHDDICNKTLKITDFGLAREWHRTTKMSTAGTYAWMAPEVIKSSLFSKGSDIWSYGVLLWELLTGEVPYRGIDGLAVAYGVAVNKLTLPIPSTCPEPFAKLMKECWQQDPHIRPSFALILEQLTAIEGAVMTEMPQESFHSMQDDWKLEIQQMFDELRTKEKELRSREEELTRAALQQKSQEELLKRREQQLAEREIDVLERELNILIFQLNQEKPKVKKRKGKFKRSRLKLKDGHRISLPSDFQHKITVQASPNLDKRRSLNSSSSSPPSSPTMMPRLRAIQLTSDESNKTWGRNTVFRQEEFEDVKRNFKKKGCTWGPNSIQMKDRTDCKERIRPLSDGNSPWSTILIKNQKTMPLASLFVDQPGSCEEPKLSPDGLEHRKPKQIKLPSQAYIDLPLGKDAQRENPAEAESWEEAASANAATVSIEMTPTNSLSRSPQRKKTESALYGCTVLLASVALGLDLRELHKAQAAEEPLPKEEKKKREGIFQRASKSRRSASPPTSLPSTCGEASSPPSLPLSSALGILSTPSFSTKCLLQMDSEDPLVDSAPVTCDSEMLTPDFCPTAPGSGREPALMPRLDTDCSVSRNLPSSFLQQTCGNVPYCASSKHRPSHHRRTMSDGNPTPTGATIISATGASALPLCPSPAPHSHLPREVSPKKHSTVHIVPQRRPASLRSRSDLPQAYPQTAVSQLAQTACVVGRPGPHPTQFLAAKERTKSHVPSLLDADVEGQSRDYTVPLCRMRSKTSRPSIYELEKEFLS

[2] = target: Tyrosine-protein kinase Yes (Homo sapiens) (UniProt P07947); experiment: Binding affinity to YES1 in human NCI-H358 cells at 1 uM by mass spectrometry based pull down assay
[3] = target: T1, 80S Ribosome (Homo sapiens) (UniProt P08865+P42677+P62753+P15880+P23396+P61247+P62701+P22090+P46782+P62081+P62241+P46781+P46783+P62280+P25398+P62277+P62263+P62841+P62244+P62249+P08708+P62269+P39019+P60866+P63220+P62266+P62847+P62851+P62854+P62979+P62857+P62273+P62861+P39023+P36578+P46777+Q02878+P18124+P62424+P62917+P32969+P27635+P62906+P62913+P30050+P26373+P40429+P50914+P61313+P18621+Q07020+Q02543+P84098+P46778+P35268+P62829+P62750+P83731+P61254+P61353+P46776+P46779+P47914+P62888+P62899+P62910+P49207+P42766+P18077+Q9Y3U8+P83881+P61927+P61513+P63173+P62891+P62945+P05388+P05386); experiment: Binding affinity to RPS24 in human NCI-H23 cells at 1 uM by mass spectrometry based pull down assay
[4] = target: 14-3-3 protein epsilon (Homo sapiens) (UniProt P62258); experiment: Binding affinity to YWHAE in human NCI-H358 cells at 1 uM by mass spectrometry based pull down assay
Chain of 14-3-3 protein epsilon (Homo sapiens) (P62258 whole entry): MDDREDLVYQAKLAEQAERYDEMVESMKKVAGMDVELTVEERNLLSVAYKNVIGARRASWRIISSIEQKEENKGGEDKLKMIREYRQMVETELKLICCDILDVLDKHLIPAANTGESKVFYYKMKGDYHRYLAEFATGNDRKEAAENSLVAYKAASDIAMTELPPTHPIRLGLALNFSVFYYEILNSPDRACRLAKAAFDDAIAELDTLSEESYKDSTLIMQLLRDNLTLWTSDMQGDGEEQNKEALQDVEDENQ

[5] = target: Polyadenylate-binding protein 4 (Homo sapiens) (UniProt Q13310); experiment: Binding affinity to PABPC4 in human NCI-H23 cells at 1 uM by mass spectrometry based pull down assay
[6] = target: Mitotic interactor and substrate of PLK1 (Homo sapiens) (UniProt Q8IVT2); experiment: Binding affinity to MISP in human NCI-H358 cells at 1 uM by mass spectrometry based pull down assay
Chain of Mitotic interactor and substrate of PLK1 (Homo sapiens) (Q8IVT2 whole entry): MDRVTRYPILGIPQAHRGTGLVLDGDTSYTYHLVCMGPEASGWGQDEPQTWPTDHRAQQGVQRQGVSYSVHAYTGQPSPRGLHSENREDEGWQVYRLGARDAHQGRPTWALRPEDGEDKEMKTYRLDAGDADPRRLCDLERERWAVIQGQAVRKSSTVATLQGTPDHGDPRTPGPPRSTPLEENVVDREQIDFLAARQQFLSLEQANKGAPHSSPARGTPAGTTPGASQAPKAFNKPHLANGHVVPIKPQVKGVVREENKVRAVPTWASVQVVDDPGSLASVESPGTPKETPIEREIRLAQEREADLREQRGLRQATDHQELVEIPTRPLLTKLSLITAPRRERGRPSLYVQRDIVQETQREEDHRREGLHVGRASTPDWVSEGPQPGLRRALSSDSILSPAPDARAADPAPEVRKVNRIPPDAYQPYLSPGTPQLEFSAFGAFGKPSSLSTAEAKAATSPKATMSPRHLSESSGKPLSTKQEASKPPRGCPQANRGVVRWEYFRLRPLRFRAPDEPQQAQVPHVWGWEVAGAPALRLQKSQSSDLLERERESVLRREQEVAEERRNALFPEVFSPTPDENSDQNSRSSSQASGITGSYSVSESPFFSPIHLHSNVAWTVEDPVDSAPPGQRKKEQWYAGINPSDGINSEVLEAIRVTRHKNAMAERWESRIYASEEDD

[7] = target: Proteasome Macropain subunit MB1 (Homo sapiens) (UniProt P28074); experiment: Binding affinity to PSMB5 in human NCI-H23 cells at 1 uM by mass spectrometry based pull down assay
Chain of Proteasome Macropain subunit MB1 (Homo sapiens) (P28074 whole entry): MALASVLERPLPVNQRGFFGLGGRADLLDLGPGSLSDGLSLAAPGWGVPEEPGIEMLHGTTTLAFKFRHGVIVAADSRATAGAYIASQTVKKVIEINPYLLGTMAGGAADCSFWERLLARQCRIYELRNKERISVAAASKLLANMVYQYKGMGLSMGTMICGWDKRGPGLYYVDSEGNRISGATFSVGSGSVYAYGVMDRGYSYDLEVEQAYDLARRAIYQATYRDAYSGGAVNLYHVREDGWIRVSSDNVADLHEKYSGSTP

[8] = target: Apoptosis-inducing factor 1, mitochondrial (Homo sapiens) (UniProt O95831); experiment: Binding affinity to AIFM1 in human NCI-H23 cells at 1 uM by mass spectrometry based pull down assay
How it was run: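 NCI-H23 or NCI-H358 cells were grown and lysed. Lysates were incubated overnight at 4 °C with 1 μM biotinylated covalent probe or DMSO, then pulled down on streptavidin beads. Proteins were run on polyacrylamide gels and stained with Coomassie. Bands were excised, digested and identified by mass spectrometry.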

[9] = target: E3 ubiquitin-protein ligase TRIM33 (Homo sapiens) (UniProt Q9UPN9); experiment: Binding affinity to TRIM33 in human NCI-H23 cells at 1 uM by mass spectrometry based pull down assay
Chain of E3 ubiquitin-protein ligase TRIM33 (Homo sapiens) (Q9UPN9 whole entry): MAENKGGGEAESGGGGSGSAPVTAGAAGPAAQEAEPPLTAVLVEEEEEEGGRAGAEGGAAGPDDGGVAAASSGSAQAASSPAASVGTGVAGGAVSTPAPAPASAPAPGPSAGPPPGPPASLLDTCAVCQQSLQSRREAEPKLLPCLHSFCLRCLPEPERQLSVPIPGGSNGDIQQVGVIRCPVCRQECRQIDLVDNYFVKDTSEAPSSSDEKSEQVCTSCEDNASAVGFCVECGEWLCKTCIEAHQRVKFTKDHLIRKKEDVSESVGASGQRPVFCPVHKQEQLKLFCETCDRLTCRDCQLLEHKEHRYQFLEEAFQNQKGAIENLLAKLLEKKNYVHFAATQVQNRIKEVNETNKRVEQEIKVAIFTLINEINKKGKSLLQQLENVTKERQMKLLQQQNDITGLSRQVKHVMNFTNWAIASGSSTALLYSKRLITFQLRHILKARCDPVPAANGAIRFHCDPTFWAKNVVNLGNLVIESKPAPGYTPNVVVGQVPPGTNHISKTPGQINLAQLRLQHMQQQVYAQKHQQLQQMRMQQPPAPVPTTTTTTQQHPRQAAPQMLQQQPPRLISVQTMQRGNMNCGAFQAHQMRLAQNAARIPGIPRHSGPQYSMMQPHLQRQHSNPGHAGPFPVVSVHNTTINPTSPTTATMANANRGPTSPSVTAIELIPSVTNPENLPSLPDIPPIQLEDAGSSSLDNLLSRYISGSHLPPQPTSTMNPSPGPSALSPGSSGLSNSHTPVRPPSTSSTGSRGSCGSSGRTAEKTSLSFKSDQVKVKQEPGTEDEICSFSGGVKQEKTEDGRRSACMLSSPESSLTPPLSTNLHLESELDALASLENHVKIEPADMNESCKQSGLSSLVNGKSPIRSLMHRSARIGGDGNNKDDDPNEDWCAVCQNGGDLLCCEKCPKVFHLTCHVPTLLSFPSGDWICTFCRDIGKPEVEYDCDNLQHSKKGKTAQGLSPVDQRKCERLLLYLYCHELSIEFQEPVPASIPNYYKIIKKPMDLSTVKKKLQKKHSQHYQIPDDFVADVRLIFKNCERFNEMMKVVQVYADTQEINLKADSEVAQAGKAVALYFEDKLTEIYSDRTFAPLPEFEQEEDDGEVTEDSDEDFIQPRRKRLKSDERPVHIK

[10] = target: T1, 80S Ribosome (Homo sapiens); experiment: Binding affinity to RPS23 in human NCI-H23 cells at 1 uM by mass spectrometry based pull down assay
[11] = target: Mitogen-activated protein kinase 1 (Homo sapiens) (UniProt P28482); experiment: Binding affinity to MAPK1 in human NCI-H23 cells at 1 uM by mass spectrometry based pull down assay
NCI-H23 = experiment: Binding affinity to NDUFS3 in human NCI-H23 cells at 1 uM by mass spectrometry based pull down assay
[12] = target: Peroxiredoxin-6 (Homo sapiens) (UniProt P30041); experiment: Binding affinity to PRDX6 in human NCI-H23 cells at 1 uM by mass spectrometry based pull down assay
Chain of Peroxiredoxin-6 (Homo sapiens) (P30041 whole entry): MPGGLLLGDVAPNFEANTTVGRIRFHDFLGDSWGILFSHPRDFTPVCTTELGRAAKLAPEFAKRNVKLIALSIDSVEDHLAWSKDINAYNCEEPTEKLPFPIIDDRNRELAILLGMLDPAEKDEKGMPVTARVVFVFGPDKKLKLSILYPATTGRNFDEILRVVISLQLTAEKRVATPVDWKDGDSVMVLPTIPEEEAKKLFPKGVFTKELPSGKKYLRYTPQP

[13] = target: T2, Mitogen-activated protein kinase kinase kinase 7 (Homo sapiens) (UniProt O43318); experiment: Binding affinity to MAP3K7 in human NCI-H358 cells at 1 uM by mass spectrometry based pull down assay
T2 sequence (whole entry): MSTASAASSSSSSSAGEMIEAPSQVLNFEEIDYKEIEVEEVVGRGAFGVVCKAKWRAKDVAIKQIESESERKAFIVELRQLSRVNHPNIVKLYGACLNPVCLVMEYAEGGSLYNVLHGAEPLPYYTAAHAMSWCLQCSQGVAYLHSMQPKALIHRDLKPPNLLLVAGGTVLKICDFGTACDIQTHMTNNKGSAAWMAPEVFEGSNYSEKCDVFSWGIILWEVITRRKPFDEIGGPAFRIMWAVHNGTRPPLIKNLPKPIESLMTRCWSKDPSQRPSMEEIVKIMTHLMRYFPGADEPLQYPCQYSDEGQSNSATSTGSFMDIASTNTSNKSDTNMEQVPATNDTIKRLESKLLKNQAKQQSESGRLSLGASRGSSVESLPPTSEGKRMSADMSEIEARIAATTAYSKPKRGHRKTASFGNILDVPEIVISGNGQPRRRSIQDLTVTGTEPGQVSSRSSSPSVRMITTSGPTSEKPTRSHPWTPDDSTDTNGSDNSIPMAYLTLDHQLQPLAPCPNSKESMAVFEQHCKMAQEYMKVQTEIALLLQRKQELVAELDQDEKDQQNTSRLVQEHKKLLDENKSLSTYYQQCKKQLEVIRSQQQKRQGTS

Plectin (Homo sapiens) = Plectin (Homo sapiens) (UniProt Q15149); experiment: Binding affinity to PLEC in human NCI-H358 cells at 1 uM by mass spectrometry based pull down assay
[14] = target: Nucleoside diphosphate kinase A/B (Homo sapiens) (UniProt P15531+P22392); experiment: Binding affinity to NME1-NME2 in human NCI-H23 cells at 1 uM by mass spectrometry based pull down assay
[15] = target: Actin-related protein 2/3 complex subunit 1B (Homo sapiens) (UniProt O15143); experiment: Binding affinity to ARPC1B in human NCI-H358 cells at 1 uM by mass spectrometry based pull down assay
[16] = target: DNA replication licensing factor MCM6 (Homo sapiens) (UniProt Q14566); experiment: Binding affinity to MCM6 in human NCI-H358 cells at 1 uM by mass spectrometry based pull down assay
Chain of DNA replication licensing factor MCM6 (Homo sapiens) (Q14566 whole entry): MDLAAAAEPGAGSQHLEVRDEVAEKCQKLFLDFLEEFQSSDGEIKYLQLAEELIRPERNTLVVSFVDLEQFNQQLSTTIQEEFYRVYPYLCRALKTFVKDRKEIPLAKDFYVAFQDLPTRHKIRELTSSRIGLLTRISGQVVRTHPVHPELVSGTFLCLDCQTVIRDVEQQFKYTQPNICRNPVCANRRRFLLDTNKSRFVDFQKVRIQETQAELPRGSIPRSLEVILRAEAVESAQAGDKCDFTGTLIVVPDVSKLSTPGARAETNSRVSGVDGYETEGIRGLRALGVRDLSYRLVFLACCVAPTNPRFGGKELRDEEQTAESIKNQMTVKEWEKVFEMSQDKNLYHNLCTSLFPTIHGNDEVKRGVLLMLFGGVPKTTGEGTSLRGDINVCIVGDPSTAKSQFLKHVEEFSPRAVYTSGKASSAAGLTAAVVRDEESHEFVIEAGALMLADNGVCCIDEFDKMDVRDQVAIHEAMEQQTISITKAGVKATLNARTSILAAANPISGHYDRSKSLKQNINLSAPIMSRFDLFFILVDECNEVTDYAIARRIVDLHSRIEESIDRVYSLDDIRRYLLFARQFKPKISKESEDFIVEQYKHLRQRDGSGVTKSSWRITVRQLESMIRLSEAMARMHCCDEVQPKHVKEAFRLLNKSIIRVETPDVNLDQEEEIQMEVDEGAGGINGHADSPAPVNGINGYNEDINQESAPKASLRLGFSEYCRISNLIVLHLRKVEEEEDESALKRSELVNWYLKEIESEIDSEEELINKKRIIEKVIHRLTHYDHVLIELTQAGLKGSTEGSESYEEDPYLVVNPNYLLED

[17] = target: Thioredoxin-dependent peroxide reductase, mitochondrial (Homo sapiens) (UniProt P30048); experiment: Binding affinity to PRDX3 in human NCI-H23 cells at 1 uM by mass spectrometry based pull down assay
Chain of Thioredoxin-dependent peroxide reductase, mitochondrial (Homo sapiens) (P30048 whole entry): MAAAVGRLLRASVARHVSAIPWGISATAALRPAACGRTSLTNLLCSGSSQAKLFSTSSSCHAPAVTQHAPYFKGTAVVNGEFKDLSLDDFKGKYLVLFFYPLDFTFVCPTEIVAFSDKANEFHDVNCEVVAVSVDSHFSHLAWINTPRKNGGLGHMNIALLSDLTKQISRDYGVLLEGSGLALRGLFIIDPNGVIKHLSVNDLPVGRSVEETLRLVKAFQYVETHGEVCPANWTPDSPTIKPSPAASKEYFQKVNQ

[18] = target: DNA replication licensing factor MCM6 (Homo sapiens) (UniProt Q14566); experiment: Binding affinity to MCM6 in human NCI-H23 cells at 1 uM by mass spectrometry based pull down assay
[19] = target: 14-3-3 protein eta (Homo sapiens) (UniProt Q04917); experiment: Binding affinity to YWHAH in human NCI-H358 cells at 1 uM by mass spectrometry based pull down assay
Chain of 14-3-3 protein eta (Homo sapiens) (Q04917 whole entry): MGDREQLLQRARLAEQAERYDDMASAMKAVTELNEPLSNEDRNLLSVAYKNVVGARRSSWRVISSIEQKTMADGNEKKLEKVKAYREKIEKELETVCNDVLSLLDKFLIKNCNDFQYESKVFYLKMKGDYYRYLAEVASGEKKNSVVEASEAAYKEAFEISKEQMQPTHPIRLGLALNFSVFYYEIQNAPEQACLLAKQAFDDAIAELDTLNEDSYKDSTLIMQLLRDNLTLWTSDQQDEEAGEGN

[20] = target: Leucine-rich PPR motif-containing protein, mitochondrial (Homo sapiens) (UniProt P42704); experiment: Binding affinity to LRPPRC in human NCI-H358 cells at 1 uM by mass spectrometry based pull down assay

In the case of `C=CC(=O)Nc1ccccc1Nc1nc(Nc2ccc(N3CCN(C)CC3)cc2)ncc1Cl`, the inhibition [1] is reported as -1.1%.

With `C=CC(=O)Nc1ccccc1Nc1nc(Nc2ccc(N3CCN(CCOCCOCCOCCNC(=O)CCCC[C@@H]4SC[C@@H]5NC(=O)N[C@@H]54)CC3)cc2)ncc1Cl` the Activity [2] was “Active”, the Activity [3] was “Active” and the Activity [4] was “Active”. The Activity [5] was “Active”, the Activity [6] was “Active” and the Activity [7] was “Active”. For the same molecule, the Activity [8] was “Active”, the Activity [9] was “Active” and the Activity [10] was “Active”. For the same molecule, the Activity [11] was “Active”, the Activity (NCI-H23) was “Active” and the Activity [12] was “Active”. The Activity [13] was “Active”, the Activity (Plectin (Homo sapiens)) was “Active” and the Activity [14] was “Active”. The Activity [15] was “Active”, the Activity [16] was “Active” and the Activity [17] was “Active”. For the same molecule, the Activity [18] was “Active”, the Activity [19] was “Active” and the Activity [20] was “Active”.
